# Data taken from ChEMBL document CHEMBL4732101, “Novel quinolone-based potent and selective HDAC6 inhibitors: Synthesis, molecular modeling studies and biological investigation” (Eur J Med Chem, 2021).
# Assays:
# [1] = target: Histone deacetylase 1 (Homo sapiens, UniProt Q13547); assay: Inhibition of recombinant human C-terminal FLAG/His-tagged HDAC1 (1 to 482 residues) expressed in Sf9 insect cells using Z-(Ac)Lys-AMC as substrate measured after 90 mins by fluorescence assay
# In short: (§1)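 Incubated with inhibitor in DMSO and fluorogenic substrate Z-(Ac)Lys-AMC (126 µM, as added) for 90 min at 37 °C. Stopped with trichostatin A plus trypsin for 30 min at 37 °C; fluorescence read at ex 390/em 460 nm.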
# [2] = target: T1, Protein deacetylase HDAC6 (Homo sapiens, UniProt Q9UBN7); assay: Inhibition of recombinant human full length N-terminal GST-tagged HDAC6 expressed in baculovirus infected Sf9 cells using Z-(Ac)Lys-AMC as substrate measured after 90 mins by fluorescence assay
# T1 sequence (Q9UBN7 whole entry): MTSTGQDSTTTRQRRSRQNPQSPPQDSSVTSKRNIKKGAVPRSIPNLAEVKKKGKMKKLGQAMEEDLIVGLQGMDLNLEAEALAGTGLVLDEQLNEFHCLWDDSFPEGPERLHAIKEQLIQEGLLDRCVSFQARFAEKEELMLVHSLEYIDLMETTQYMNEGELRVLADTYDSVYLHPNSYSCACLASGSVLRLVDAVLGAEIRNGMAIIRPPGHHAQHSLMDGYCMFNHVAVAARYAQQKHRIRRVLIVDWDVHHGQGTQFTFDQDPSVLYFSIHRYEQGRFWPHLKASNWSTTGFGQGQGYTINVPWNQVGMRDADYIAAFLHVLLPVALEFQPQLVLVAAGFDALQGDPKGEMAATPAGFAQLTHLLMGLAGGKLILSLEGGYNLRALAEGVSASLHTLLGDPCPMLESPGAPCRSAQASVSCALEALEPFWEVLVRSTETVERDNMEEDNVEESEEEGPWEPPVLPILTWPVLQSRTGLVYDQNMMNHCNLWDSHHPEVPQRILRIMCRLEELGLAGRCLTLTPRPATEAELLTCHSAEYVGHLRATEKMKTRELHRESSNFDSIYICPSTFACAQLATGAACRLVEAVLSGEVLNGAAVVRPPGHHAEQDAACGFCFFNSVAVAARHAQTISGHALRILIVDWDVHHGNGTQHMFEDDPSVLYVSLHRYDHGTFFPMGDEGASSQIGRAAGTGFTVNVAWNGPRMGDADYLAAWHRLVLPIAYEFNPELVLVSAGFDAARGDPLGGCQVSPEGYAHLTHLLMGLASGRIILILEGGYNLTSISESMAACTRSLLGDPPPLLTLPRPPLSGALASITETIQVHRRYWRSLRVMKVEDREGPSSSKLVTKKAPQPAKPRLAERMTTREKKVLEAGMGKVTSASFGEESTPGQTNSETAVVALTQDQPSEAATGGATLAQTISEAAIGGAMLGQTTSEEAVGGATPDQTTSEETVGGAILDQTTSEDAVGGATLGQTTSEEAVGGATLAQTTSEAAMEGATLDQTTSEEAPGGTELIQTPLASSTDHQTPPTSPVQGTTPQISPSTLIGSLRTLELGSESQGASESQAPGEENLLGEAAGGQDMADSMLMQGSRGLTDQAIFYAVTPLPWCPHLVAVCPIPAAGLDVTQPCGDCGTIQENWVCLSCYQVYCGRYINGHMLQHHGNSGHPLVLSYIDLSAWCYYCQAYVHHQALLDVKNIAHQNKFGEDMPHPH
# [3] = Mutagenicity in Salmonella typhimurium TA100 at 5 to 230 uM measured after 90 mins in absence of rat liver S9 fraction by Ames test; type: toxicity; settings: salmonella enterica subsp. enterica serovar typhimurium, s9, 1.5 h, dose 5-230 µM
# [4] = Mutagenicity in Salmonella typhimurium TA98 at 5 to 230 uM measured after 90 mins in presence of rat liver S9 fraction by Ames test; type: toxicity, subcellular; settings: salmonella enterica subsp. enterica serovar typhimurium, s9, 1.5 h, dose 5-230 µM
# [5] = Mutagenicity in Salmonella typhimurium TA100 at 5 to 230 uM measured after 90 mins in presence of rat liver S9 fraction by Ames test; type: toxicity, subcellular; settings: salmonella enterica subsp. enterica serovar typhimurium, s9, 1.5 h, dose 5-230 µM
# [6] = test system: NIH3T3; assay: Cytotoxicity against mouse NIH/3T3 cells assessed as reduction in cell viability after 24 hrs by neutral red uptake assay; type: cell-based; settings: NIH3T3, 24 h
# In short: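 NIH3T3 fibroblasts seeded at 5 x 10^4 per well and cultured 24 h at 37 °C, 5% CO2. DMSO-solubilized samples added at 8 to 160 µM for 24 h; medium as negative control. Neutral Red medium applied 3 h, dye desorbed in acetic acid/ethanol, absorbance read at 540 nm. Three experiments, six replicates per concentration; viability normalized to % control.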
# [7] = Mutagenicity in Salmonella typhimurium TA98 at 5 to 230 uM measured after 90 mins in absence of rat liver S9 fraction by Ames test; type: toxicity; settings: salmonella enterica subsp. enterica serovar typhimurium, 1.5 h, dose 5-230 µM
# [8] = target: T2, Histone deacetylase 8 (Homo sapiens, UniProt Q9BY41); assay: Inhibition of recombinant human HDAC8 using Fluor-de-Lys as substrate measured after 1 hr by fluorescence assay
# T2 sequence (Q9BY41 whole entry): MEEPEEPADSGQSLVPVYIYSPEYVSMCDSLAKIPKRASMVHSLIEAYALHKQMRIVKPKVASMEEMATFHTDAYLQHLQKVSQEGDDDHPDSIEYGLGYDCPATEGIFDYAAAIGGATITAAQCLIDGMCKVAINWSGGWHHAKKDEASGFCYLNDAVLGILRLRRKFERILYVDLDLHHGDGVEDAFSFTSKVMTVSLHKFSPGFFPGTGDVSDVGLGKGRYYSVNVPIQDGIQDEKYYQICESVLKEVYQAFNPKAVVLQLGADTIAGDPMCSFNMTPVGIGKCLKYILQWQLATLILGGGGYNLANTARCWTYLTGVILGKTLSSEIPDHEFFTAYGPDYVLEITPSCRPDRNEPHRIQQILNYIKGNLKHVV
# [9] = target: T3, HDAC1 (histone deacetylase 1) (Homo sapiens, UniProt Q13547); assay: Inhibition of recombinant human C-terminal FLAG/His-tagged HDAC1 (1 to 482 residues) expressed in Sf9 insect cells at 50 uM using Z-(Ac)Lys-AMC as substrate measured after 90 mins by fluorescence assay relative to control; settings: probe Z-(Ac)Lys-AMC; in short: as §1
# T3 sequence (Q13547 whole entry, the tested form may be a part): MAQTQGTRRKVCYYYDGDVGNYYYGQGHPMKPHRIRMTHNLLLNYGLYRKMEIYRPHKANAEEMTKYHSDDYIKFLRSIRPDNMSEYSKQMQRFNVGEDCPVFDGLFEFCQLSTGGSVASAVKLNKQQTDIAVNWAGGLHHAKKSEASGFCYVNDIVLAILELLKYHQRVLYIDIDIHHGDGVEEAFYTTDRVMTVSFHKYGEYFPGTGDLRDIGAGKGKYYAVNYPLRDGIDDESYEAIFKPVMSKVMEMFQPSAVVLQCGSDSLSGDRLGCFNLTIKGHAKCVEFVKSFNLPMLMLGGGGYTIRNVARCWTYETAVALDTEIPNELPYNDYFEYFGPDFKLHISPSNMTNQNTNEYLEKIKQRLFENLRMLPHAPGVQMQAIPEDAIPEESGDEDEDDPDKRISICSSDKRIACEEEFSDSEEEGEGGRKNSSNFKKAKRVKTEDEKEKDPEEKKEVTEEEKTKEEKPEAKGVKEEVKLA
# [10] = target: T3, HDAC1 (histone deacetylase 1); assay: Inhibition of recombinant human C-terminal FLAG/His-tagged HDAC1 (1 to 482 residues) expressed in Sf9 insect cells at 10 uM using Z-(Ac)Lys-AMC as substrate measured after 90 mins by fluorescence assay relative to control; settings: probe Z-(Ac)Lys-AMC; in short: as §1
# [11] = target: T3, HDAC1 (histone deacetylase 1); assay: Inhibition of recombinant human C-terminal FLAG/His-tagged HDAC1 (1 to 482 residues) expressed in Sf9 insect cells at 1 uM using Z-(Ac)Lys-AMC as substrate measured after 90 mins by fluorescence assay relative to control; settings: probe Z-(Ac)Lys-AMC; in short: as §1
# [12] = target: T3, HDAC1 (histone deacetylase 1); assay: Inhibition of recombinant human C-terminal FLAG/His-tagged HDAC1 (1 to 482 residues) expressed in Sf9 insect cells at 25 uM using Z-(Ac)Lys-AMC as substrate measured after 90 mins by fluorescence assay relative to control; settings: probe Z-(Ac)Lys-AMC; in short: as §1
# [13] = Stability of compound in pH 3 buffer assessed as parent compound remaining at 250 uM measured after 24 hrs by HPLC/UV/DAD method; type: physicochemical; settings: read-out: Stabilty
# In short: (§2)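 10 mM DMSO stock diluted to 250 µM (2.5% DMSO) in 50 mM acetic acid, pH 3.0, and shaken 24 h at 25 °C. For solubility, samples filtered, diluted 1:2, quantified by HPLC-UV at 254 nm against a standard. For stability, percent remaining taken as the 24 h peak area over the T0 peak area. Triplicate analyses averaged.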
# [14] = Solubility of compound in pH 3 buffer at 250 uM measured after 24 hrs by HPLC/UV/DAD method; type: physicochemical; settings: pH 3, 24 h; in short: as §2
# Sequence of Histone deacetylase 1 (Q13547 whole entry, the tested form may be a part): as above
structure (smiles),measurement,setting,value
C#CCn1c(=O)c(OCc2ccc(C(=O)NO)cc2)c(-c2ccccc2)c2ccccc21,IC50,[1],6.1 µM
same,IC50,[2],0.0823 µM
Cn1c(=O)c(OCc2ccc(C(=O)NO)cc2)c(C2CCCCC2)c2ccccc21,Activity,[3],Non-Toxic
same,IC50,[1],3 µM
same,Activity,[4],Non-Toxic
same,Activity,[5],Non-Toxic
same,IC50,[2],0.033 µM
same,IC50,[6],18 µM
same,Activity,[7],Non-Toxic
same,IC50,[8],1.64 µM
same,Kapp,"[8]; human, 1 h",1.93 µM
O=C(NO)c1ccc(Cn2c(=O)c(OCc3ccccc3)c(-c3ccccc3)c3ccccc32)cc1,IC50,[1],5.5 µM
same,IC50,[2],0.0845 µM
O=C(NO)c1ccc(COc2c(-c3ccccc3)c3ccccc3n(Cc3ccccc3)c2=O)cc1,"inhibition at 1.5 h, 50 µM",[9],97%
same,"inhibition at 1.5 h, 10 µM",[10],76%
same,"inhibition at 1.5 h, 1 µM",[11],17%
same,"inhibition at 1.5 h, 25 µM",[12],93%
same,IC50,[2],0.176 µM
COc1c(-c2ccccc2)c2ccccc2n(Cc2ccc(C(=O)NO)cc2)c1=O,Activity,[3],Non-Toxic
same,IC50,[1],4.5 µM
same,Activity,[4],Non-Toxic
same,Activity,[5],Non-Toxic
same,"remaining at 24 h, 250 µM",[13],> 95%
same,solubility,[14],Soluble
same,IC50,[2],0.0616 µM
same,IC50,[6],90 µM
same,Activity,[7],Non-Toxic
O=C(NO)c1ccc(COc2c(-c3cccnc3)c3ccccc3n(Cc3ccccc3)c2=O)cc1,IC50,[1],2.5 µM
same,IC50,[2],0.0256 µM
O=C(NO)c1ccc(COc2c(-c3ccccc3)c3ccccc3n(C3CCN(Cc4ccccc4)CC3)c2=O)cc1,"inhibition at 1.5 h, 50 µM",[9],79%
same,"inhibition at 1.5 h, 10 µM",[10],46%
same,"inhibition at 1.5 h, 1 µM",[11],< 10%
same,"inhibition at 1.5 h, 25 µM",[12],67%
same,IC50,[2],0.87 µM
